Measured values reported in ChEMBL document CHEMBL4308878, “Discovery of covalent enzyme inhibitors using virtual docking of covalent fragments” (Bioorg Med Chem Lett, 2019).
Activity calls are given as the source filed them. The calls are words filed in the database; no cut-off is given here.

Assays:
Cathepsin B [1] = target: T1, Cathepsin B (Homo sapiens, UniProt P07858); experiment: Inhibition of cathepsin B (unknown origin) using Z-Arg-Arg-AMC as substrate after 5 mins by fluorimetric method
Cathepsin B [2] = target: T1, Cathepsin B; experiment: Inhibition of cathepsin B (unknown origin) assessed as ratio of Kinact to Ki using Z-Arg-Arg-AMC as substrate after 5 mins by fluorimetric method
Procathepsin L [3] = target: T2, Procathepsin L (Homo sapiens, UniProt P07711); experiment: Inhibition of cathepsin L (unknown origin) using Z-Phe-Arg-AMC as substrate after 5 mins by fluorimetric method
Procathepsin L [4] = target: T2, Procathepsin L; experiment: Inhibition of cathepsin L (unknown origin) assessed as ratio of Kinact to Ki using Z-Phe-Arg-AMC as substrate after 5 mins by fluorimetric method
Target sequence in this assay (P07711 114-333 limits assumed): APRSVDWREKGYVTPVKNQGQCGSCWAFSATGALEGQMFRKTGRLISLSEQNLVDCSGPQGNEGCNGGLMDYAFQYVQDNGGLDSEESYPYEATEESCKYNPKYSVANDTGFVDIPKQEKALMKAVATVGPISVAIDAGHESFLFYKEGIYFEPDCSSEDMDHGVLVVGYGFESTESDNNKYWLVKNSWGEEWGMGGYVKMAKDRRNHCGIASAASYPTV

Procathepsin L [5] = target: T2, Procathepsin L; experiment: Inhibition of human liver cathepsin L using Z-FR-AMC as substrate measured at 1 min interval for 20 mins followed by every 15 mins for 2 hrs by fluorescence assay
Procathepsin L [6] = target: T2, Procathepsin L; experiment: Inhibition of human liver cathepsin L assessed as ratio of Kinact to Ki using Z-FR-AMC as substrate measured at 1 min interval for 20 mins followed by every 15 mins for 2 hrs by fluorescence assay
Target sequence in this assay (P07711 114-333 limits assumed): as above

Procathepsin L [7] = target: T2, Procathepsin L; experiment: Competitive inhibition of human liver cathepsin L using Z-FR-AMC as substrate measured at 1 min interval for 20 mins followed by every 15 mins for 2 hrs by fluorescence assay
Cathepsin B [8] = target: T1, Cathepsin B; experiment: Inhibition of human liver cathepsin B using Z-Arg-Arg-AMC as substrate measured at 1 min interval for 20 mins followed by every 15 mins for 2 hrs by fluorescence assay
Cathepsin B [9] = target: T1, Cathepsin B; experiment: Inhibition of human liver cathepsin B using Z-Arg-Arg-AMC as substrate preincubated for 60 mins followed by substrate addition and measured at 1 min interval for 20 mins consecutively at every 15 mins for 2 hrs by fluorescence assay
[10] = target: T3, Calpain-1 catalytic subunit (Homo sapiens) (UniProt P07384); experiment: Inhibition of human calpain1 using Suc-Leu-Tyr-AMC as substrate measured at 1 min interval for 20 mins followed by every 15 mins for 2 hrs by fluorescence assay
T3 sequence (whole entry): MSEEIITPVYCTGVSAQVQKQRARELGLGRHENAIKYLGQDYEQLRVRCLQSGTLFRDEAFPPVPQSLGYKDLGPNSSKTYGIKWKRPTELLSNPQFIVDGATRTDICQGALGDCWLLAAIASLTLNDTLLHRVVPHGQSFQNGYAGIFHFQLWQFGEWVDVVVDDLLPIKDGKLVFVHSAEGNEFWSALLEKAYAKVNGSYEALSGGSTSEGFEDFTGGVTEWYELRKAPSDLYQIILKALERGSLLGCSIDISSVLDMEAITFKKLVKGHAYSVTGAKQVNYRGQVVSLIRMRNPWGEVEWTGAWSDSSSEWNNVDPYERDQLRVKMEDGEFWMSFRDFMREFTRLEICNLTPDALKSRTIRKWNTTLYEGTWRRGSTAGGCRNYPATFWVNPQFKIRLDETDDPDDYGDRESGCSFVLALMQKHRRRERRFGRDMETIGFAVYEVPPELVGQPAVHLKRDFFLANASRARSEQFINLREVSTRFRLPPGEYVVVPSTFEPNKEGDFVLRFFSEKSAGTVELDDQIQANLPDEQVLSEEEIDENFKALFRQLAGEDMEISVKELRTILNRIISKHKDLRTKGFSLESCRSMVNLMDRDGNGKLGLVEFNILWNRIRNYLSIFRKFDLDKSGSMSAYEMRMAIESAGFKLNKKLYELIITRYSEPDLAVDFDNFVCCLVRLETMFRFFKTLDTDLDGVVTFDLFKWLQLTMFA

[11] = target: T3, Calpain-1 catalytic subunit (Homo sapiens); experiment: Inhibition of human calpain1 using Suc-Leu-Tyr-AMC as substrate preincubated for 60 mins followed by substrate addition and measured at 1 min interval for 20 mins consecutively at every 15 mins for 2 hrs by fluorescence assay
[12] = target: T4, Ubiquitin carboxyl-terminal hydrolase 8 (Homo sapiens) (UniProt P40818); experiment: Inhibition of recombinant USP8 catalytic domain (unknown origin) using Ubiquitin-Lys-TAMRA as substrate measured at 6 mins interval for 4 hrs by fluorescence assay
T4 sequence (whole entry): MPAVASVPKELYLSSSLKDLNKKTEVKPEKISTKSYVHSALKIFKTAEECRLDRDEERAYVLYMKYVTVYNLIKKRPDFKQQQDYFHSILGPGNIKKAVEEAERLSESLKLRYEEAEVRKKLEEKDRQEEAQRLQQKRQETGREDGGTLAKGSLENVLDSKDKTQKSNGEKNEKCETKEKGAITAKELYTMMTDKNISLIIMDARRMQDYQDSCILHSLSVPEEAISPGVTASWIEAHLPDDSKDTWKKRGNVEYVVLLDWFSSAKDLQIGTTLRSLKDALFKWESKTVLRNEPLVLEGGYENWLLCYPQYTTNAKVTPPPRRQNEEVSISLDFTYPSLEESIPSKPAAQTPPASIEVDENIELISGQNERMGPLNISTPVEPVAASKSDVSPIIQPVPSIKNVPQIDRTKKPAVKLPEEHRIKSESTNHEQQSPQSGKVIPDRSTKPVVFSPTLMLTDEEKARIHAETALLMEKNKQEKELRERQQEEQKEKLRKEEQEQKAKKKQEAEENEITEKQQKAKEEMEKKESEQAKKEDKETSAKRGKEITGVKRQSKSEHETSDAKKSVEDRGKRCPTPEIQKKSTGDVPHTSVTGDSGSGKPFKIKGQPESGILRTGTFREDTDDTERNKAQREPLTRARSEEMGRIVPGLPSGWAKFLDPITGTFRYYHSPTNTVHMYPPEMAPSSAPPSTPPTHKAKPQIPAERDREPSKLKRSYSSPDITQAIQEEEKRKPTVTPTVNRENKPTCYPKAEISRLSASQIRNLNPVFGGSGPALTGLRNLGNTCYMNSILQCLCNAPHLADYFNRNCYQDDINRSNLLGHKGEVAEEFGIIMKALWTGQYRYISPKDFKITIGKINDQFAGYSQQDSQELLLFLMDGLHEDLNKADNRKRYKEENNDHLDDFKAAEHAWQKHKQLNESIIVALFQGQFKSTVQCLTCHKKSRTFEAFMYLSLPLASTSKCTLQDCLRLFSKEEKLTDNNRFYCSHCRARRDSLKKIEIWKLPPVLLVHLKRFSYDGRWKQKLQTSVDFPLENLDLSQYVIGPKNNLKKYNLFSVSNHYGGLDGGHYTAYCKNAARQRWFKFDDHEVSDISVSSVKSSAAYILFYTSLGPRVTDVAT

[13] = target: T4, Ubiquitin carboxyl-terminal hydrolase 8 (Homo sapiens); experiment: Inhibition of recombinant USP8 catalytic domain (unknown origin) using Ubiquitin-Lys-TAMRA as substrate preincubated for 60 mins followed by substrate addition and measured at 6 mins interval for 4 hrs by fluorescence assay
Procathepsin L [14] = target: T2, Procathepsin L; experiment: Irreversible inhibition of human liver cathepsin L at 50 uM using Z-FR-AMC as substrate preincubated for 3 hrs followed by compound washout measured by gel filtration assay
Summary of the method: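 Cathepsin L (10 nM) was preincubated with inhibitor (50 μM), then passed through a gel-filtration spin column to remove free compound. Flow-through aliquots were assayed for recovery of enzyme activity at several time points.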
Target sequence in this assay (P07711 114-333 limits assumed): as the sequence (P07711 114-333 limits assumed) above

SMILES	Ki (Cathepsin B [1]) [µM]	Kinact (Cathepsin B [1]) [s⁻¹]	Ratio (Cathepsin B [2]) [M⁻¹ s⁻¹]	Ki (Procathepsin L [3]) [µM]	Kinact (Procathepsin L [3]) [s⁻¹]	Ratio (Procathepsin L [4]) [M⁻¹ s⁻¹]	further results
O=C(N[C@H](/C=C/S(=O)(=O)c1ccccc1)CCc1ccccc1)[C@H](Cc1cc(I)c(O)c(I)c1)NC(=O)N1CCOCC1	0.34	0.36	1.06e+06	0.72	0.28	389000	
C[C@@H](Oc1ccc(Br)cc1Br)C(=O)NC/C=C/S(C)(=O)=O							Ki (Procathepsin L [5]): 146 µM; Kinact (Procathepsin L [5]): 0.0006 s⁻¹
CS(=O)(=O)/C=C/CNC(=O)COc1ccc(Br)cc1Br							Ratio (Procathepsin L [6]): 5 M⁻¹ s⁻¹; Ki (Procathepsin L [7]): 59 µM; Kinact (Procathepsin L [7]): 0.0003 s⁻¹; inhibition (Cathepsin B [8]): inactive; inhibition (Cathepsin B [9]): inactive; inhibition [10]: inactive; inhibition [11]: inactive; inhibition [12]: inactive; inhibition [13]: inactive; inhibition (Procathepsin L [14]): Active
O=C(N[C@H](/C=C/S(=O)(=O)c1ccccc1)CCc1ccccc1)[C@H](Cc1ccccc1)NC(=O)N1CCOCC1	11	0.17	15500	1	0.24	240000	
